The test system of data set [1] is Rattus norvegicus. The experiment in a line: Antiparkinsonian activity in 6-hydroxydopamine lesioned Wistar rat assessed as number of rotation per 10 mins at 21.81 mg/kg, po. In kind it is functional.
In data set [2] the test system is Rattus norvegicus. The experiment in a line: Antiparkinsonian activity in 6-hydroxydopamine lesioned Wistar rat assessed as area under curve measured as number of rotation per 10 mins at 21.81 mg/kg, po. In kind it is functional. The procedure, abridged: (§1)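 Male Wistar rats were given desipramine (25 mg/kg ip) and then a unilateral 6-OHDA injection (8 µg free base) into the left medial forebrain bundle. Lesions were confirmed ≥2 weeks later by apomorphine (0.5 mg/kg sc), accepting rats with >6 turns/min. Rats (n=4–8) received benserazide 10 mg/kg and 30 min basal recording, then drug at 63.4 µmol/kg ip or po in saline. Contraversive rotations were counted per 10 min over 240 min. AUC was calculated and expressed as % of the L-dopa effect.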

For data set [3], the system named is Rattus norvegicus. The experiment in a line: Antiparkinsonian activity in 6-hydroxydopamine lesioned Wistar rat assessed as duration of rotation per 10 mins at 21.81 mg/kg, po. In kind it is functional. The procedure, abridged:
(§2)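 The 6-OHDA-lesioned male Wistar rats were apomorphine-screened (>6 turns/min) and given benserazide 10 mg/kg, then a saline-vehicle dose of 63.4 µmol/kg ip or po (n=4–8). Rotations were counted per 10 min for 4 h. Duration of activity was the time turning >10 turns per 10 min, expressed as % of the L-dopa effect.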

Data set [4] has as its system Rattus norvegicus. Nature of the data set: Antiparkinsonian activity in 6-hydroxydopamine lesioned Wistar rat assessed as duration of rotation per 10 mins at 14.74 mg/kg, ip. In kind it is functional. Conditions: route intraperitoneal. The procedure, abridged: as §2
For data set [5], the system named is Rattus norvegicus. The experiment in a line: Antiparkinsonian activity in 6-hydroxydopamine lesioned Wistar rat assessed as duration of rotation per 10 mins at 14.74 mg/kg, po. In kind it is functional. The procedure, abridged:
as §2

Data set [6] has as its system Rattus norvegicus. The experiment in a line: Antiparkinsonian activity in 6-hydroxydopamine lesioned Wistar rat assessed as number of rotation per 10 mins at 14.74 mg/kg, ip. In kind it is functional. As to conditions: route intraperitoneal. The procedure, abridged: (§3)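 Rotometer assay in unilaterally 6-OHDA-lesioned male Wistar rats (apomorphine-confirmed, >6 turns/min). Benserazide 10 mg/kg was given, followed by compound at 63.4 µmol/kg ip or po in saline (n=4–8 per treatment). Rotations were recorded per 10 min for 240 min. Peak (maximum) rotations per 10 min were taken and expressed relative to L-dopa.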

The test system of data set [7] is Rattus norvegicus. The experiment in a line: Antiparkinsonian activity in 6-hydroxydopamine lesioned Wistar rat assessed as number of rotation per 10 mins at 14.74 mg/kg, po. In kind it is functional. The procedure, abridged:
as §3

Data set [8] concerns Rattus norvegicus. Nature of the data set: Antiparkinsonian activity in 6-hydroxydopamine lesioned Wistar rat assessed as area under curve measured as number of rotation per 10 mins at 14.74 mg/kg, po. In kind it is functional. The procedure, abridged: as §1
In data set [9] the test system is Rattus norvegicus. Nature of the data set: Antiparkinsonian activity in 6-hydroxydopamine lesioned Wistar rat assessed as area under curve measured as number of rotation per 10 mins at 14.74 mg/kg, ip. In kind it is functional. As to conditions: route intraperitoneal. The procedure, abridged: as §1
Data set [10] deals with Rattus norvegicus. Nature of the data set: Cmax in Wistar rat at 14.8 mg/kg, po assessed as L-dopa level. In kind it is ADME, organism-based. Also noted: dose 14.8 mg/kg, route oral. As to conditions: in vivo. The procedure, abridged: (§4)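 Naïve male Wistar rats (250–500 g), fasted overnight, dosed orally in 0.9% saline with benserazide (10 mg/kg) at dose equivalent to 12.5 mg/kg L-dopa. Heparinised tail-vein blood at various times; plasma extracted with 20% TFA in 10 mM metabisulphite with warfarin internal standard; L-dopa quantified by LC-MS/MS (positive ESI) against plasma standard curve 0.39–50 µM.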

For data set [11], the system named is Rattus norvegicus. The experiment in a line: Apparent half life in Wistar rat at 14.8 mg/kg, po assessed as L-dopa level. It is filed as ADME, organism-based. Conditions: in vivo. More on the design: dose 14.8 mg/kg, route oral. The procedure, abridged: as §4
The test system of data set [12] is Rattus norvegicus. The experiment in a line: AUC (0 to 4 hrs) in Wistar rat at 14.8 mg/kg, po assessed as L-dopa level. Conditions: in vivo. Also noted: time < 4 hr, dose 14.8 mg/kg, route oral. In kind it is ADME, organism-based, Plasma. The procedure, abridged:
(§5)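 Naïve male Wistar rats (250–500 g), fasted overnight, dosed with compound in 0.9% saline together with benserazide (10 mg/kg), at a dose molar-equivalent to 12.5 mg/kg L-dopa. Heparinised tail-vein blood was sampled at intervals and the plasma stored at −80 °C. L-dopa was extracted with 20% TFA/10 mM metabisulphite plus warfarin internal standard and quantified by LC-MS/MS (positive ESI) against plasma standard curves.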

The subject of data set [13] is Rattus norvegicus. The experiment in a line: Antiparkinsonian activity in 6-hydroxydopamine lesioned Wistar rat assessed as number of rotation per 10 mins at 20.97 mg/kg, po. It is filed as functional. The procedure, abridged: as §3
The subject of data set [14] is Rattus norvegicus. Nature of the data set: Antiparkinsonian activity in 6-hydroxydopamine lesioned Wistar rat assessed as area under curve measured as number of rotation per 10 mins at 20.97 mg/kg, po. In kind it is functional. The procedure, abridged: as §1
In data set [15] the test system is Rattus norvegicus. Nature of the data set: Antiparkinsonian activity in 6-hydroxydopamine lesioned Wistar rat assessed as duration of rotation per 10 mins at 20.97 mg/kg, po. In kind it is functional. The procedure, abridged:
as §2

Data set [16] relates to Rattus norvegicus. The experiment in a line: Antiparkinsonian activity in 6-hydroxydopamine lesioned Wistar rat assessed as number of rotation per 10 mins at 21.86 mg/kg, po. It is filed as functional.
Data set [17] concerns Rattus norvegicus. Nature of the data set: Antiparkinsonian activity in 6-hydroxydopamine lesioned Wistar rat assessed as area under curve measured as number of rotation per 10 mins at 21.86 mg/kg, po. In kind it is functional. The procedure, abridged: as §1
The test system of data set [18] is Rattus norvegicus. The experiment in a line: Antiparkinsonian activity in 6-hydroxydopamine lesioned Wistar rat assessed as duration of rotation per 10 mins at 21.86 mg/kg, po. It is filed as functional. The procedure, abridged:
as §2

Data set [19] concerns Rattus norvegicus. The experiment in a line: Cmax in Wistar rat at 42.5 mg/kg, po assessed as L-dopa level. Also noted: dose 42.5 mg/kg, route oral. In kind it is ADME, organism-based. Conditions: in vivo. The procedure, abridged: as §4
Data set [20] has as its system Rattus norvegicus. The experiment in a line: Apparent half life in Wistar rat at 42.5 mg/kg, po assessed as L-dopa level. It is filed as ADME, organism-based. Also noted: dose 42.5 mg/kg, route oral. As to conditions: in vivo. The procedure, abridged: as §4
The test system of data set [21] is Rattus norvegicus. The experiment in a line: AUC (0 to 4 hrs) in Wistar rat at 42.5 mg/kg, po assessed as L-dopa level. In kind it is ADME, organism-based, Plasma. Also noted: time < 4 hr, dose 42.5 mg/kg, route oral. Conditions: in vivo. The procedure, abridged: as §5
For data set [22], the system named is Rattus norvegicus. Nature of the data set: Antiparkinsonian activity in 6-hydroxydopamine lesioned Wistar rat assessed as number of rotation per 10 mins at 21.35 mg/kg, ip. It is filed as functional. Conditions: route intraperitoneal.
The test system of data set [23] is Rattus norvegicus. The experiment in a line: Antiparkinsonian activity in 6-hydroxydopamine lesioned Wistar rat assessed as number of rotation per 10 mins at 21.35 mg/kg, po. In kind it is functional.
In data set [24] the test system is Rattus norvegicus. Nature of the data set: Antiparkinsonian activity in 6-hydroxydopamine lesioned Wistar rat assessed as area under curve measured as number of rotation per 10 mins at 21.35 mg/kg, po. It is filed as functional. The procedure, abridged:
as §1

Data set [25] relates to Rattus norvegicus. Nature of the data set: Antiparkinsonian activity in 6-hydroxydopamine lesioned Wistar rat assessed as area under curve measured as number of rotation per 10 mins at 21.35 mg/kg, ip. In kind it is functional. Conditions: route intraperitoneal. The procedure, abridged: as §1
The subject of data set [26] is Rattus norvegicus. Nature of the data set: Antiparkinsonian activity in 6-hydroxydopamine lesioned Wistar rat assessed as duration of rotation per 10 mins at 21.35 mg/kg, po. In kind it is functional. The procedure, abridged:
as §2

Data set [27] relates to Rattus norvegicus. The experiment in a line: Antiparkinsonian activity in 6-hydroxydopamine lesioned Wistar rat assessed as duration of rotation per 10 mins at 21.35 mg/kg, ip. As to conditions: route intraperitoneal. It is filed as functional. The procedure, abridged:
as §2

For the molecule `CC(=O)Oc1ccc(C[C@H](N)C(=O)N(C)C)cc1OC(C)=O.Cl`, the values for the Activity in the data set with Rattus norvegicus [1] and in the data set with Rattus norvegicus [2] were 1 and 26, respectively. In the data set with Rattus norvegicus [3], the Time stood at 0 min.

Regarding `Cl.NC(=O)[C@@H](N)Cc1ccc(O)c(O)c1`, the Time in the data set with Rattus norvegicus [4] came out at 155 min; in the data set on Rattus norvegicus [5], 103 min. Also, the Activity is listed as 144 in the data set with Rattus norvegicus [6], 105 with Rattus norvegicus [7], 612 with Rattus norvegicus [8] and 1186 with Rattus norvegicus [9]. Further, in the data set with Rattus norvegicus [10], the Cmax is 2203 ng/mL. Moreover, in the data set with Rattus norvegicus [11], the t1/2 is reported as 52 min. In addition, the AUC in the data set on Rattus norvegicus [12] was 256 µg·min/mL.

`CNC(=O)[C@@H](N)Cc1ccc(OC(C)=O)c(OC(C)=O)c1.Cl`: the Activity with Rattus norvegicus [13] came out at 1; in the data set with Rattus norvegicus [14], 26. The Time with Rattus norvegicus [15] was 0 min.

In the case of `CCNC(=O)[C@@H](N)Cc1ccc(OC(C)=O)c(OC(C)=O)c1.Cl`, the Activity in the data set on Rattus norvegicus [16] is 6; in the data set on Rattus norvegicus [17], 20. In addition, in the data set with Rattus norvegicus [18], the Time stood at 3 min.

As to `CC(C)(C)C(=O)Oc1ccc(C[C@H](N)C(N)=O)cc1OC(=O)C(C)(C)C.Cl`, in the data set with Rattus norvegicus [19], the Cmax stood at 415 ng/mL. Besides, the t1/2 in the data set with Rattus norvegicus [20] was 51 min. In addition, the AUC in the data set with Rattus norvegicus [21] is 44 µg·min/mL.

Regarding `Cl.N[C@@H](Cc1ccc(O)c(O)c1)C(=O)NCCc1ccccc1`, the Activity with Rattus norvegicus [22] is on record as 124; in the data set with Rattus norvegicus [23], 17; in the data set on Rattus norvegicus [24], 94; with Rattus norvegicus [25], 825. In addition, the Time in the data set with Rattus norvegicus [26] is on record as 30 min; with Rattus norvegicus [27], 124 min.

The values are drawn from ChEMBL document CHEMBL1240480, “Design, synthesis and biological evaluation of L-dopa amide derivatives as potential prodrugs for the treatment of Parkinson's disease” (Eur J Med Chem, 2010).
